Experimental data: ChEMBL document CHEMBL2057149 (J Med Chem, 2012)
Active and inactive are the calls of the source. The calls are words filed in the database; no cut-off is given here.

Columns and labels:
[1] = tested on: HMVEC; test: Antiangiogenic activity in FGF2-stimulated HMVEC cells after 72 hrs by CellTiter assay; type: functional, cell-based; settings: Homo sapiens
[2] = tested on: Plasma; test: Anticoagulant activity in pooled human plasma assessed as activated partial thromboplastin time at 0.1 mg/ml; type: ADME, cell-free
How it was run: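 APTT of pooled normal human plasma measured with compound at 0–100 μg/mL in PBS on a ball coagulameter, using unfractionated heparin as the reference. Normal range 26–36 s; coefficient of variation 2% at 36 s and 5–7% at 90 s or above. Values are the mean of two determinations.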

[3] = tested on: Plasma; test: Anticoagulant activity in pooled human plasma assessed as prolongation of the recalcification time at 0.1 mg/ml by Heptest assay; type: ADME, cell-free
How it was run: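 Heptest clotting time in pooled normal human plasma; normal range 13–20 s. Values are the mean of two determinations.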

[4] = tested on: HUVEC; test: Antiangiogenic activity in FGF2-stimulated HUVEC cells after 72 hrs by CellTiter assay; type: functional, cell-based; settings: Homo sapiens
[5] = biological target: Vascular endothelial growth factor A (Homo sapiens) (UniProt P15692); test: Binding affinity to VEGF by surface plasmon resonance assay
[6] = tested on: HMVEC; test: Antiangiogenic activity in VEGF-stimulated HMVEC cells after 72 hrs by CellTiter assay; type: functional, cell-based; settings: Homo sapiens
[7] = tested on: HUVEC; test: Antiangiogenic activity in HUVEC cells assessed as inhibition of tube formation at 10 uM after 18 hrs by matrigel assay; type: functional; settings: Homo sapiens
How it was run: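 HUVECs (passage 4 or 5, 70–80% confluent) suspended at 4 × 10⁵/mL in EGM2 with all supplements except heparin, mixed 1:1 with compound (final 10, 50 or 100 μM) in triplicate. Plated on growth factor-reduced Matrigel for 18 h. Branching nodes joining ≥3 tubules counted manually by phase-contrast microscopy. Reported as % inhibition versus untreated cells.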

[8] = tested on: HMVEC; test: Antiangiogenic activity in FGF1-stimulated HMVEC cells after 72 hrs by CellTiter assay; type: functional, cell-based; settings: Homo sapiens
[9] = biological target: Fibroblast growth factor 2 (Homo sapiens, UniProt P09038); test: Binding affinity to FGF-2 by surface plasmon resonance assay
Chain of Fibroblast growth factor 2 (P09038 143-288 limits assumed): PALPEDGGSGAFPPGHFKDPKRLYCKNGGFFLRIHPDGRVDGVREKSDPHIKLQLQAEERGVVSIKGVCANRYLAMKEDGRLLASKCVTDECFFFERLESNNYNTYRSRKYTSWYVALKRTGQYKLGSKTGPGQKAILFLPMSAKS
How it was run: (§1)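 Solution-affinity SPR on heparin-coated CM4 chips. FGF-1 measured in HBS-EP (10 mM HEPES pH 7.4, 150 mM NaCl, 3.0 mM EDTA, 0.005% polysorbate 20); FGF-2 measured in HBS-EP with 300 mM NaCl. Kd is the average of at least duplicate measurements ± SD.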

[10] = biological target: Fibroblast growth factor 1 (Homo sapiens, UniProt P05230); test: Binding affinity to FGF-1 by surface plasmon resonance assay; how it was run: as §1
Chain of Fibroblast growth factor 1 (P05230 whole entry): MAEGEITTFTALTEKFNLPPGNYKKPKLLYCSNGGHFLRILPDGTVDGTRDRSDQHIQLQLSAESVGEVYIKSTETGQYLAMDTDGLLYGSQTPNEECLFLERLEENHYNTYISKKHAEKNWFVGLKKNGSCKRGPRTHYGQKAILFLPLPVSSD

[11] = tested on: HUVEC; test: Antiangiogenic activity in FGF1-stimulated HUVEC cells after 72 hrs by CellTiter assay; type: functional, cell-based; settings: Homo sapiens
[12] = tested on: HUVEC; test: Antiangiogenic activity in VEGF-stimulated HUVEC cells after 72 hrs by CellTiter assay; type: functional, cell-based; settings: Homo sapiens
[13] = biological target: T1, Heparanase (Homo sapiens, UniProt Q9Y251); test: Inhibition of human recombinant heparanase after 2 to 24 hrs by WST1 dye based fondaparinux assay
T1 sequence (Q9Y251 whole entry): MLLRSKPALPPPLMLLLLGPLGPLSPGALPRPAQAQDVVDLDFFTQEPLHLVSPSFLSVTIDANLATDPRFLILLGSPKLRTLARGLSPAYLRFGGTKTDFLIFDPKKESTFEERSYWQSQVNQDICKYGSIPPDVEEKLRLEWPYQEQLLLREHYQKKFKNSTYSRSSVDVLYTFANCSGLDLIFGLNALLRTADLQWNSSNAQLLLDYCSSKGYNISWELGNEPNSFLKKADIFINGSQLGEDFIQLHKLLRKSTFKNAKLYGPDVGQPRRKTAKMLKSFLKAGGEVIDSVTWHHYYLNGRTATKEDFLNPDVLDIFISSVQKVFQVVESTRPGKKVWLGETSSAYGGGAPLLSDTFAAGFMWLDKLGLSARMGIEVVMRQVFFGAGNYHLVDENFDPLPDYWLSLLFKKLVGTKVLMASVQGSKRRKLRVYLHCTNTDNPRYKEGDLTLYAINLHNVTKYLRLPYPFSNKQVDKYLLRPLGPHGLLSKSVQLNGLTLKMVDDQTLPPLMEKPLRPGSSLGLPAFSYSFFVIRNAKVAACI

SMILES | Activity [1] | APTT [2] | Time [3] | IC50 [4] | Kd [5] | Activity [6] | inhibition at 10 µM [7] | Activity [8] | Kd [9] | Kd [10] | IC50 [11] | IC50 [12] | Ki [13]
CCCCCCCCCCCCCCCCCC(=O)NCCCO[C@@H]1O[C@H](COS(=O)(=O)[O-])[C@@H](O[C@H]2O[C@H](COS(=O)(=O)[O-])[C@@H](O[C@H]3O[C@H](COS(=O)(=O)[O-])[C@@H](O[C@H]4O[C@H](COS(=O)(=O)[O-])[C@@H](OS(=O)(=O)[O-])[C@H](OS(=O)(=O)[O-])[C@H]4OS(=O)(=O)[O-])[C@H](OS(=O)(=O)[O-])[C@H]3OS(=O)(=O)[O-])[C@H](OS(=O)(=O)[O-])[C@H]2OS(=O)(=O)[O-])[C@H](OS(=O)(=O)[O-])[C@H]1OS(=O)(=O)[O-].[Na+].[Na+].[Na+].[Na+].[Na+].[Na+].[Na+].[Na+].[Na+].[Na+].[Na+].[Na+].[Na+] | Active | 65.8 s | 32.2 s | 0.8 µM | 0.014 µM | Active | > 80% | Active |  |  |  |  | 
CC(=O)O[C@H]1C[C@H]2[C@@H](CC[C@H]3C[C@@H](OS(=O)(=O)[O-])CC[C@@]32C)[C@@H]2CC[C@H]([C@H](C)CCC(=O)N[C@@H]3O[C@H](COS(=O)(=O)[O-])[C@@H](O[C@H]4O[C@H](COS(=O)(=O)[O-])[C@@H](O[C@H]5O[C@H](COS(=O)(=O)[O-])[C@@H](O[C@H]6O[C@H](COS(=O)(=O)[O-])[C@@H](OS(=O)(=O)[O-])[C@H](OS(=O)(=O)[O-])[C@H]6OS(=O)(=O)[O-])[C@H](OS(=O)(=O)[O-])[C@H]5OS(=O)(=O)[O-])[C@H](OS(=O)(=O)[O-])[C@H]4OS(=O)(=O)[O-])[C@H](OS(=O)(=O)[O-])[C@H]3OS(=O)(=O)[O-])[C@@]12C.[Na+].[Na+].[Na+].[Na+].[Na+].[Na+].[Na+].[Na+].[Na+].[Na+].[Na+].[Na+].[Na+].[Na+] | Active | 41 s | 26.8 s | > 50 µM | 0.00795 µM | Active |  | Active | 0.05 µM | 0.00125 µM | > 50 µM | > 50 µM | 0.02 µM
CC(C)CCC[C@@H](C)[C@H]1CC[C@H]2[C@@H]3CC[C@H]4C[C@@H](OCc5cn(CCCO[C@H]6O[C@H](COS(=O)(=O)[O-])[C@@H](OS(=O)(=O)[O-])[C@H](OS(=O)(=O)[O-])[C@@H]6O[C@H]6O[C@H](COS(=O)(=O)[O-])[C@@H](OS(=O)(=O)[O-])[C@H](O[C@H]7O[C@H](COS(=O)(=O)[O-])[C@@H](OS(=O)(=O)[O-])[C@H](OS(=O)(=O)[O-])[C@@H]7OS(=O)(=O)[O-])[C@@H]6OS(=O)(=O)[O-])nn5)CC[C@]4(C)[C@H]3CC[C@]12C.[Na+].[Na+].[Na+].[Na+].[Na+].[Na+].[Na+].[Na+].[Na+].[Na+] | Active | 73.3 s | 33.1 s | 1.7 µM | 0.46 µM | Active |  | Active | 0.48 µM | 0.0226 µM | 3.8 µM | 2.1 µM | 0.0085 µM
CC(C)CCC[C@@H](C)[C@H]1CC[C@H]2[C@@H]3CC[C@H]4C[C@@H](OCc5cn(CCCO[C@H]6O[C@H](COS(=O)(=O)[O-])[C@@H](OS(=O)(=O)[O-])[C@H](O[C@H]7O[C@H](COS(=O)(=O)[O-])[C@@H](OS(=O)(=O)[O-])[C@H](O[C@H]8O[C@H](COS(=O)(=O)[O-])[C@@H](OS(=O)(=O)[O-])[C@H](OS(=O)(=O)[O-])[C@@H]8OS(=O)(=O)[O-])[C@@H]7OS(=O)(=O)[O-])[C@@H]6OS(=O)(=O)[O-])nn5)CC[C@]4(C)[C@H]3CC[C@]12C.[Na+].[Na+].[Na+].[Na+].[Na+].[Na+].[Na+].[Na+].[Na+].[Na+] | Active | 71.4 s | 26.4 s | 1.2 µM | 0.26 µM | Active |  | Active | 0.474 µM | 0.0143 µM | 2.61 µM | 1.4 µM | 0.0084 µM
CC(C)CCC[C@@H](C)[C@H]1CC[C@H]2[C@@H]3CC[C@H]4C[C@@H](O[C@H]5O[C@H](COS(=O)(=O)[O-])[C@@H](OS(=O)(=O)[O-])[C@H](O[C@H]6O[C@H](COS(=O)(=O)[O-])[C@@H](OS(=O)(=O)[O-])[C@H](O[C@H]7O[C@H](COS(=O)(=O)[O-])[C@@H](OS(=O)(=O)[O-])[C@H](OS(=O)(=O)[O-])[C@@H]7OS(=O)(=O)[O-])[C@@H]6OS(=O)(=O)[O-])[C@@H]5OS(=O)(=O)[O-])CC[C@]4(C)[C@H]3CC[C@]12C.[Na+].[Na+].[Na+].[Na+].[Na+].[Na+].[Na+].[Na+].[Na+].[Na+] | Active | 58.5 s | 24.2 s | 1.8 µM | 0.09 µM | Active |  | Active | 0.49 µM | 0.016 µM | 2.5 µM | 1.7 µM | 0.0105 µM
CC(C)CCC[C@@H](C)[C@H]1CC[C@H]2[C@@H]3CC[C@H]4C[C@@H](OCc5cn([C@@H]6O[C@H](COS(=O)(=O)[O-])[C@@H](O[C@H]7O[C@H](COS(=O)(=O)[O-])[C@@H](O[C@H]8O[C@H](COS(=O)(=O)[O-])[C@@H](OS(=O)(=O)[O-])[C@H](OS(=O)(=O)[O-])[C@H]8OS(=O)(=O)[O-])[C@H](OS(=O)(=O)[O-])[C@H]7OS(=O)(=O)[O-])[C@H](OS(=O)(=O)[O-])[C@H]6OS(=O)(=O)[O-])nn5)CC[C@]4(C)[C@H]3CC[C@]12C.[Na+].[Na+].[Na+].[Na+].[Na+].[Na+].[Na+].[Na+].[Na+].[Na+] | Active | 61.2 s | 30.2 s | 1.2 µM | 0.79 µM | Active |  | Active | 0.61 µM | 0.05 µM | 2.1 µM | 1.8 µM | 0.016 µM
CC(C)CCC[C@@H](C)[C@H]1CC[C@H]2[C@@H]3CC[C@H]4C[C@@H](OCc5cn(CCCO[C@H]6O[C@H](COS(=O)(=O)[O-])[C@@H](OS(=O)(=O)[O-])[C@H](OS(=O)(=O)[O-])[C@@H]6O[C@H]6O[C@H](COS(=O)(=O)[O-])[C@@H](OS(=O)(=O)[O-])[C@H](O[C@H]7O[C@H](COS(=O)(=O)[O-])[C@@H](OS(=O)(=O)[O-])[C@H](O[C@H]8O[C@H](COS(=O)(=O)[O-])[C@@H](OS(=O)(=O)[O-])[C@H](O[C@H]9O[C@H](COS(=O)(=O)[O-])[C@@H](OS(=O)(=O)[O-])[C@H](OS(=O)(=O)[O-])[C@@H]9OS(=O)(=O)[O-])[C@@H]8OS(=O)(=O)[O-])[C@@H]7OS(=O)(=O)[O-])[C@@H]6OS(=O)(=O)[O-])nn5)CC[C@]4(C)[C@H]3CC[C@]12C.[Na+].[Na+].[Na+].[Na+].[Na+].[Na+].[Na+].[Na+].[Na+].[Na+].[Na+].[Na+].[Na+].[Na+].[Na+].[Na+] | Active | 63.3 s | 29.6 s | 0.39 µM | 0.00104 µM | Active |  | Active | 0.039 µM | 0.00024 µM | 0.99 µM | 0.22 µM | 0.0055 µM
